From ChEMBL document CHEMBL1125796, “Antitumor properties of 2(1H)-pyrimidinone riboside (zebularine) and its fluorinated analogues” (1991)
Several values for one entry are separate records, joined by “and”; a condition that tells them apart may be missing. Equal values may be shown once.

Columns and labels:
[1] = test system: Mus musculus; assay: Percent increase in life span of drug-treated mice relative to tumored, vehicle treated controls at a dose of 400 mg/kg ip.; type: functional
Method in brief: (§1)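 Tumors implanted day 0: B16 melanoma as 0.5 mL of 1:10 brei into BDF1 mice; L1210 or P388 leukemia as 10^6 cells into CDF1 mice, ip or sc. Drug was given in physiologic saline by ip or oral route, QD 1-9. %ILS was calculated against saline-treated tumored controls, with body-weight change difference as the toxicity read-out. Six mice per dose in most experiments.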

[2] = test system: Mus musculus; assay: Antitumor activity against L1210 tumor in mice, at a dose of 800 mg/kg per ip administration.; type: functional; settings: route intraperitoneal
Method in brief: (§2)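 Tumors implanted ip on day 0: B16 melanoma (0.5 mL of 1:10 brei) in BDF1 mice, and L1210 or P388 leukemia (10^6 cells) in CDF1 mice. Compound was given ip in physiologic saline daily on days 1–9. Read-out was % increase in life span versus vehicle-treated tumored controls, with body-weight change difference also recorded. Six mice per dose, three in some P388 groups.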

[3] = test system: Mus musculus; assay: Antitumor activity against L1210 tumor in mice, at a dose of 400 mg/kg per ip administration.; type: functional; settings: route intraperitoneal; method in brief: as §2
[4] = test system: Mus musculus; assay: Percent increase in life span of drug-treated mice relative to tumored, vehicle treated controls at a dose of 200 mg/kg ip.; type: functional; settings: for ILS at 200 mg/kg: Mus musculus, ip; method in brief: as §1
[5] = test system: Mus musculus; assay: Antitumor activity against L1210 ttumor in mice, at a dose of 200 mg/kg per ip administration.; type: functional; settings: route intraperitoneal; method in brief: as §2
[6] = test system: Mus musculus; assay: Percent increase in life span of drug-treated mice relative to tumored, vehicle treated controls at a dose of 800 mg/kg ip.; type: functional; method in brief: as §1
[7] = test system: Mus musculus; assay: Antitumor activity against L1210 tumor in mice, at a dose of 1.67 mg/kg per ip administration.; type: functional; settings: route intraperitoneal; method in brief: as §2
[8] = test system: Mus musculus; assay: Percent increase in life span of drug-treated mice relative to tumored, vehicle treated controls at a dose of 3.75 mg/kg ip.; type: functional; method in brief: as §1
[9] = test system: Mus musculus; assay: Percent increase in life span of drug-treated mice relative to tumored, vehicle treated controls at a dose of 2.5 mg/kg ip.; type: functional; method in brief: as §1
[10] = test system: Mus musculus; assay: Antitumor activity against L1210 tumor in mice, at a dose of 0.68 mg/kg per ip administration.; type: functional; settings: route intraperitoneal; method in brief: as §2
[11] = test system: Mus musculus; assay: Percent increase in life span of drug-treated mice relative to tumored, vehicle treated controls at a dose of 1.67 mg/kg ip.; type: functional; method in brief: as §1
[12] = test system: Mus musculus; assay: Antitumor activity against L1210 tumor in mice, at a dose of 2.5 mg/kg per ip administration.; type: functional; settings: route intraperitoneal; method in brief: as §2
[13] = test system: Mus musculus; assay: Antitumor activity against L1210 tumor in mice, at a dose of 1.25 mg/kg per ip administration.; type: functional; settings: route intraperitoneal; method in brief: as §2
[14] = test system: Mus musculus; assay: Antitumor activity against L1210 tumor in mice, at a dose of 1.11 mg/kg per ip administration.; type: functional; settings: route intraperitoneal; method in brief: as §2
[15] = test system: Mus musculus; assay: Antitumor activity against P388 tumor in mice, at a dose of 3.75 mg/kg per ip administration.; type: functional; settings: route intraperitoneal; method in brief: as §2
[16] = test system: Mus musculus; assay: Percent increase in life span of drug-treated mice relative to tumored, vehicle treated controls at a dose of 1.11 mg/kg ip.; type: functional; method in brief: as §1
[17] = test system: Mus musculus; assay: Percent increase in life span of drug-treated mice relative to tumored, vehicle treated controls at a dose of 1.25 mg/kg ip.; type: functional; method in brief: as §1
[18] = test system: Mus musculus; assay: Antitumor activity against P388 tumor in mice, at a dose of 1.67 mg/kg per ip administration.; type: functional; settings: route intraperitoneal; method in brief: as §2
[19] = test system: Mus musculus; assay: Antitumor activity against P388 tumor in mice, at a dose of 1.11 mg/kg per ip administration.; type: functional; settings: route intraperitoneal; method in brief: as §2
[20] = test system: Mus musculus; assay: Antitumor activity against P388 tumor in mice, at a dose of 2.5 mg/kg per ip administration.; type: functional; settings: route intraperitoneal; method in brief: as §2
[21] = test system: Mus musculus; assay: Percent increase in life span of drug-treated mice relative to tumored, vehicle treated controls at a dose of 0.68 mg/kg ip.; type: functional; method in brief: as §1
[22] = test system: Mus musculus; assay: Percent increase in life span of drug-treated mice relative to tumored, vehicle treated controls at a dose of 100 mg/kg oral treatment; type: functional
Method in brief: (§3)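 CDF1 mice were implanted ip with 10^6 L1210 cells on day 0. Oral treatment was given on day 1 only, 24 h after implantation. In combinations, the deaminase inhibitor was given as two 250 mg/kg doses 30 min apart, as one dose immediately before ara-C, or as half the dose 30 min before and half immediately after ara-C. %ILS was calculated versus vehicle-treated tumored controls.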

[23] = test system: Mus musculus; assay: Antitumor activity against L1210 tumor in mice, at a dose of 500 mg/kg peroral administration in the presence of 100 mg/kg of zebularine.; type: functional
[24] = test system: Mus musculus; assay: Percent increase in life span of drug-treated mice relative to tumored, vehicle treated controls at a dose of 500 mg/kg orally in the presence of 500 mg/kg of zebularine.; type: functional; settings: po; method in brief: as §3
[25] = test system: Mus musculus; assay: Antitumor activity against L1210 tumor in mice, at a dose of 500 mg/kg peroral administration.; type: functional; settings: route oral
Method in brief: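 CDF1 mice received L1210 leukemia ip. Treatment was oral on day 1 only, 24 h after implantation, with ara-C at 500 mg/kg. Zebularine was given as a single dose immediately before ara-C, or as divided doses (e.g. 2 × 250 mg/kg 30 min apart, or half 30 min before and half immediately after). Read-out was % increase in life span.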

[26] = test system: Mus musculus; assay: Percent increase in life span of drug-treated mice relative to tumored, vehicle treated controls at a dose of 500 mg/kg oral treatment; type: functional; method in brief: as §3
[27] = test system: Mus musculus; assay: Antitumor activity against L1210 tumor in mice, at a dose of 500 mg/kg peroral administration in the presence of 10 mg/kg of zebularine.; type: functional
[28] = test system: Mus musculus; assay: Percent increase in life span of drug-treated mice relative to tumored, vehicle treated controls at a dose of 3.13 mg/kg ip.; type: functional; method in brief: as §1
[29] = test system: Mus musculus; assay: Percent increase in life span of drug-treated mice relative to tumored, vehicle treated controls at a dose of 6.25 mg/kg ip.; type: functional; method in brief: as §1
[30] = test system: Mus musculus; assay: Antitumor activity against P388 tumor in mice, at a dose of 200 mg/kg per ip administration.; type: functional; settings: route intraperitoneal; method in brief: as §2
[31] = test system: Mus musculus; assay: Antitumor activity against B16 tumor in mice, at a dose of 200 mg/kg per ip administration.; type: functional; settings: route intraperitoneal; method in brief: as §2
[32] = test system: Mus musculus; assay: Percent increase in life span of drug-treated mice relative to tumored, vehicle treated controls at a dose of 800 mg/kg oral administration
[33] = test system: Mus musculus; assay: Percent increase in life span of drug-treated mice relative to tumored, vehicle treated controls at a dose of 1600 mg/kg orally.; settings: oral
[34] = test system: Mus musculus; assay: Antitumor activity against B16 tumor in mice, at a dose of 800 mg/kg per ip administration.; type: functional; settings: route intraperitoneal; method in brief: as §2
[35] = test system: Mus musculus; assay: Antitumor activity against ara-c resistance L1210 tumor in mice, at a dose of 800 mg/kg per ip administration.; type: functional; settings: route intraperitoneal
Method in brief: (§4)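 An ara-C-resistant L1210 leukemia line (10^6 cells) was implanted ip on day 0 in CDF1 mice. Compound was given ip in physiologic saline daily on days 1–9. Read-out was % increase in life span versus saline-treated tumored controls, plus body-weight change difference.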

[36] = test system: Mus musculus; assay: Percent increase in life span of drug-treated mice relative to tumored, vehicle treated controls at a dose of 800 mg/kg, ip administration
[37] = test system: Mus musculus; assay: (§5) Antitumor activity against P388 tumor in mice, at a dose of 400 mg/kg per ip administration.; type: functional; settings: route intraperitoneal; method in brief: as §2
[38] = test system: Mus musculus; assay: Antitumor activity against […] tumor in mice, at a dose of 400 mg/kg per ip administration.; type: functional; settings: route intraperitoneal; method in brief: as §2
[39] = test system: Mus musculus; assay: Antitumor activity against ara-c resistance L1210 tumor in mice, at a dose of 200 mg/kg per ip administration.; type: functional; settings: route intraperitoneal; method in brief: as §4
[40] = test system: Mus musculus; assay: Percent increase in life span of drug-treated mice relative to tumored, vehicle treated controls at a dose of 600 mg/kg ip.; type: functional; method in brief: as §1
[41] = test system: Mus musculus; assay: as §5; type: functional; settings: route intraperitoneal; method in brief: as §2; remark: listed apart in the source
[42] = test system: Mus musculus; assay: Antitumor activity against L1210 tumor in mice, at a dose of 1600 mg/kg per oral administration.
[43] = test system: Mus musculus; assay: Antitumor activity against P388 tumor in mice, at a dose of 600 mg/kg per ip administration.; type: functional; settings: route intraperitoneal; method in brief: as §2
[44] = test system: Mus musculus; assay: Antitumor activity against ara-c resistance L1210 tumor in mice, at a dose of 400 mg/kg per ip administration.; type: functional; settings: route intraperitoneal; method in brief: as §4
[45] = test system: Mus musculus; assay: Antitumor activity against B16 tumor in mice, at a dose of 400 mg/kg per ip administration.; type: functional; settings: route intraperitoneal; method in brief: as §2

## O=c1ncccn1[C@@H]1O[C@H](CO)[C@@H](O)[C@@H]1F
[1]; Mus musculus, ip
  ILS at 400 mg/kg: 37%
[2]
  Weight change difference: 1 g
[3]
  Weight change difference: 0 g
[4]
  ILS at 200 mg/kg: 31%
[5]
  Weight change difference: 1 g
[6]; Mus musculus, ip
  ILS at 800 mg/kg: 43%

## O=c1ncc(F)cn1C1O[C@H](CO)[C@@H](O)[C@H]1O (some centres undefined)
[7]
  Weight change difference: -1 g
[8]
  ILS at 3.75 mg/kg: 60%
[9]
  ILS: 137% [middle of 4 runs]
[10]
  Weight change difference: 0 g
[11]
  ILS: 118% and 45% and 50%
[12]
  Weight change difference: -1 g and -2 g
[13]
  Weight change difference: 0 g
[14]
  Weight change difference: 0 g
[15]
  Weight change difference: -2 g
[16]
  ILS: 75% and 50%
[17]
  ILS at 1.25 mg/kg: 75%
[18]
  Weight change difference: -2 g
[19]
  Weight change difference: -1 g
[20]
  Weight change difference: -2 g
[21]
  ILS at 0.68 mg/kg: 62%

## Nc1ccn([C@@H]2O[C@H](CO)[C@@H](O)[C@@H]2O)c(=O)n1 [CYTARABINE]
[22]; 100 mg/kg
  ILS: 68%
[22]; Mus musculus, po
  ILS at 100 mg/kg: 68%
[23]
  Weight change difference: -1 g
[24]
  ILS at 500 mg/kg: 74%
[25]
  Weight change difference: -0.5 g
[26]
  ILS: 44% and 74% and 80%
[27]
  Weight change difference: -2.2 g

## OC[C@H]1O[C@@H](n2cnc3cncnc32)[C@H](O)[C@@H]1O [NEBULARINE]
[28]; 3.13 mg/kg
  ILS: 52%
[28]; Mus musculus, ip
  ILS at 3.13 mg/kg: 60%
[29]; 6.25 mg/kg
  ILS: 34%
[29]; Mus musculus, ip
  ILS at 6.25 mg/kg: 40%

## O=c1ncccn1[C@@H]1O[C@H](CO)[C@@H](O)[C@H]1O [ZEBULARINE]
[30]
  Weight change difference: -2 g and -0.7 g
[1]; 400 mg/kg
  ILS: 66% [middle of 7 runs]
[2]
  Weight change difference: -2.8 g
[31]
  Weight change difference: -0.5 g
[32]
  ILS at 800 mg/kg: 81%
[3]
  Weight change difference: -0.4 g
[33]
  ILS at 1600 mg/kg: 112%
[34]
  Weight change difference: 0 g
[35]
  Weight change difference: -3.4 g
[36]
  ILS at 800 mg/kg: 110%
[4]; 200 mg/kg
  ILS: 34% and 25% and 40%
[4]
  ILS at 200 mg/kg: 36%
[37]
  Weight change difference: -1.2 g
[38]
  Weight change difference: -2.1 g
[39]
  Weight change difference: -1.6 g
[40]
  ILS at 600 mg/kg: 45%
[41]
  Weight change difference: -2.3 g
[42]
  Weight change difference: -2.3 g
[43]
  Weight change difference: -1.3 g
[44]
  Weight change difference: -1.8 g
[45]
  Weight change difference: -0.1 g and -0.2 g
[6]; 800 mg/kg
  ILS: 77% [middle of 5 runs]
